Screen size: about 62,000 compounds; about 50 (0.08%) were called active.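 The calls were made as follows: active = inhibition above 30% in each of the two pooled mixtures holding the compound, so the lower value exceeds 30%; inactive = the rest.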 Only a selection was taken, and actives are over-represented in it overall.

The nature of this assay: blockers of serum C3 deposition on LPS – biochemical, ELISA, human serum, orthogonally pooled compounds, primary screen (AID 1235).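 Also: 0% = serum in Mg-EGTA without compound and 100% = EDTA serum blank.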 The following applies: Human serum alternative complement pathway, LPS-coated ELISA, tested in compound mixtures, at 5 µM, hits give high values. Put shortly: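 Test system: human serum alternative complement pathway, C3 deposition on LPS-coated wells; also added: Plate-bound LPS; doses: 5 µM per compound in ten-compound mixtures; schedule: 1 h at 37 °C; detection: Anti-C3 ELISA, OD 450 nm; evaluation: percent inhibition of C3 deposition onto LPS; repeats: two pool placements per compound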
In general terms: ELISA stands for enzyme-linked immunosorbent assay.
Usually inhibition stands for the change of the read-out against control, counted positive when it falls. With `COCCNC(=O)c1snc2ccc(Cl)cc12`, the inhibition was -12.7% (inactive). For `COc1ccc(C2SCCN2S(=O)(=O)c2ccccc2)cc1OC` (stereo unspecified) the value was 21.6% (inactive). Under `Cn1c(SCc2c(F)cccc2Cl)nnc1-c1cnccn1` stands -5.66% (inactive); under `COc1cc(OC)cc(C(=O)NCCSCc2ccco2)c1`, 4.01% (inactive). Under `COc1ccc2c(Cl)c(-c3nnco3)sc2c1` stands 9.28% (inactive); under `COc1ccc(-c2noc(-c3cccc(OC)c3OC)n2)cc1OC`, 21.6% (inactive); under `Cc1ccc(C)c(N2CCN(C(=O)CCc3nc4ccccc4[nH]3)CC2)c1`, 18.5% (inactive). Regarding `COC(=O)Cc1c(C)c2ccc(OCC(=O)NCc3ccc4c(c3)OCO4)cc2oc1=O`, the inhibition was 4.91% (inactive). Under `O=C(CN1CCN(c2nc(-c3ccccc3)cs2)CC1)NCc1ccc2c(c1)OCO2` stands 13.6% (inactive); under `CN1C(C)(C)CC(NC(=O)CCC(=O)NC2CC(C)(C)N(C)C(C)(C)C2)CC1(C)C`, 9.95% (inactive); under `O=C1C2(c3ccccc3)CN(CCCO)CC1(c1ccccc1)CN(CCCO)C2`, 0.125% (inactive). For `CNC(=O)C1CC(=O)N(Cc2ccc3c(c2)OCO3)C(=Nc2ccc(F)cc2)S1` (stereo unspecified) the value was 13% (inactive). Under `COc1ccc(-c2nnn(CC(=O)N(CCO)C(C(=O)NC3CCCC3)c3ccc(F)cc3)n2)cc1` (stereo unspecified) stands 3.14% (inactive). Turning to `Cc1ccccc1CSc1nnc(-c2ccccn2)n1N`, the inhibition was 12.7% (inactive). For `COC(=O)C(C)n1cnc2c(nnn2-c2cccc(Cl)c2)c1=O` (stereo unspecified) the value was 7.95% (inactive). For `O=C1OC(NC(=O)c2ccccc2)C(N2CCOCC2)=C1Cl` (stereo unspecified) the value was 18.5% (inactive). For `CC(C)OCCCNC(=O)C1CC(=O)N(C2CCCCCCC2)C1` (stereo unspecified) the value was 16.3% (inactive); for `Cc1cc2c(=O)n(C)c(SCC(=O)c3cc4ccccc4o3)nc2s1`, 3.24% (inactive); for `Cc1cc(=O)n2nc(N3CCCC3C(=O)NCCCN3CC(C)CC(C)C3)sc2n1` (stereo unspecified), 20.4% (inactive). `COc1cccc(Oc2ccc(N)cc2)c1`: the inhibition was 5.52% (inactive). For `O=C(CSc1n[nH]c(-c2cccnc2)n1)Nc1ccnc2ccccc12` the value was -1.01% (inactive); for `Cc1ccc(-c2nc(CS(=O)CC(=O)NC3CCCC3)c(C)o2)cc1` (stereo unspecified), 10.5% (inactive). For the compound `CCOc1ccc(OCC)c(NC(=O)C2CCN(S(=O)(=O)c3c(C)noc3C)CC2)c1`, the inhibition is 4.52% (inactive). Consider `COc1ccccc1-c1nnc(SCC(=O)Nc2ccccc2)o1`, for which the inhibition was 4.25% (inactive).

Turning to `O=C(NCc1ccc2c(c1)OCO2)C1CCCN(S(=O)(=O)c2cccs2)C1` (stereo unspecified), the inhibition is 7.05% (inactive). Under `CC(C)(C)c1cc(CN2CCN(CCC#N)CC2)cc(C(C)(C)C)c1O` stands -7.06% (inactive); under `CCOC(=O)c1cccc(NC(=O)CCc2c(C)nc3ncnn3c2C)c1`, 1.8% (inactive); under `Cc1nn(-c2ccccc2)c2c1C(=O)NC(=O)C(C)(C)C2`, 5.83% (inactive). Turning to `COc1ccc(CC(=O)Nc2c3c(nn2-c2cccc(Cl)c2)CS(=O)C3)cc1` (stereo unspecified), the inhibition was 11.2% (inactive). For `O=C(CC1Nc2ccccc2NC1=O)Nc1ccccc1` (stereo unspecified) the value was -0.205% (inactive); for `CN(C(=O)COc1nnc(-c2cccs2)c(-c2cccs2)n1)c1ccccc1`, 7.72% (inactive); for `O=C(Cn1cnc2c(nnn2-c2ccccc2)c1=O)N1CCC(Cc2ccccc2)CC1`, 12.9% (inactive).

As for `Cc1ccc(NC(=O)CCNS(=O)(=O)c2ccc3c(c2)oc(=O)n3C)cc1C`, the inhibition is 15.7% (inactive). For `COCCN(CC(=O)Nc1ccccc1C)S(=O)(=O)c1ccc(S(=O)(=O)N2CCCC2)cc1` the value was 10.3% (inactive). For `COc1ccccc1CNC(=O)C1CCCN(S(=O)(=O)c2cccc3cccnc23)C1` (stereo unspecified) the value was 5.61% (inactive). For `Clc1ccc(CSc2nnc([C@@H]3CCCN3)o2)cc1`, the inhibition was 13.7% (inactive).

With `COc1ccc(-c2nc3n(c2Br)CCC3)cc1`, the inhibition is 7.42% (inactive). For `O=C1c2cccnc2C(=O)N1Cc1cccs1` the value was 14.6% (inactive); for `O=C(C(Cc1ccccc1)n1cccc1)N1CCN(C2CCCCC2)CC1` (stereo unspecified), 14.7% (inactive). Under `CCOc1ccccc1NC(=O)CCc1ccc(C)o1` stands 9.69% (inactive).

As to `COc1ccc(NC(=O)CCNC(=O)Cn2ccc3ccccc3c2=O)c(OC)c1`, the inhibition was 29.1% (inactive). Turning to `CSCCC(NC(=O)C1CCC(C)CC1)C(=O)NCc1ccco1` (stereo unspecified), the inhibition is 11.6% (inactive). Under `CCn1c(SCC(=O)Nc2ccccc2F)nc2c(c1=O)SC(C)C2` (stereo unspecified) stands -1.83% (inactive).

Regarding `O=C(OCc1cc2ccccc2[nH]c1=O)c1cccnc1`, the inhibition was 1.83% (inactive). For `O=C(c1cc(-c2ccc(O)cc2)on1)N1CCCc2ccccc21` the value was 9.64% (inactive). Under `O=C(C1CCN(CC2CCCCC2)CC1)N1CCCC1` stands 4.05% (inactive); under `CCC1C(C#N)=C(SC)NC2=C1C(=O)CC(C)(C)C2` (stereo unspecified), 29.5% (inactive).

As for `CCCN1C2=C(C(=O)CCC2)C(c2ccc(O)c(Br)c2)C2=C1CCCC2=O`, the inhibition is 3.41% (inactive).

As to `COC(=O)c1ccccc1NC(=O)CSc1ccccn1`, the inhibition was -0.725% (inactive). Under `CCNS(=O)(=O)c1ccc(NC(=O)Nc2cccc(OC)c2)cc1` stands 27.3% (inactive); under `CCn1c(SCC(=O)Nc2nc3ccc(OC)cc3s2)nnc1-c1ccoc1C`, 4.77% (inactive); under `Cc1ccn2cc(-c3nonc3C)cc2c1`, 17.2% (inactive). Under `Cc1nn(C(=O)c2ccoc2C)c(N)c1-c1ccccc1` stands 10.4% (inactive); under `COc1ccccc1N1CCN(CCCCOc2ccc(F)cc2)CC1`, 0.215% (inactive); under `CC1CCc2c(sc(NC(=O)c3ccc(Cn4cc(Br)cn4)o3)c2C(N)=O)C1` (stereo unspecified), 8.16% (inactive). Take `COc1ccc(-c2nc(CS(=O)CC(=O)NCc3cccnc3)c(C)o2)cc1OC` (stereo unspecified): the inhibition is 10.4% (inactive). For the compound `O=C(CCCN1C(=O)C2C3C=CC(C3)C2C1=O)N1CCN(c2ccccc2)CC1` (stereo unspecified), the inhibition was 11.5% (inactive). For `COc1ccccc1-c1cc(C(=O)NCCCn2ccnc2)no1` the value was 1.27% (inactive). Take `CCN(CC)c1ccc(C(=O)OCC(=O)c2ccco2)cc1`: the inhibition was -18.9% (inactive). For `c1ccc(-c2cc(-c3nnc4sc(-c5ccccn5)nn34)[nH]n2)cc1` the value was 8.74% (inactive); for `CC(=O)NC(Cc1ccc(F)cc1)C(=O)O` (stereo unspecified), 10.5% (inactive); for `C=C(C)Cn1c(N2CCCC2)nc2c1c(=O)[nH]c(=O)n2C`, 13.6% (inactive). `CC(C(=O)O)N1C(=O)c2cccc3cccc1c23` (stereo unspecified): the inhibition was -0.13% (inactive). Turning to `CC1CCCN(C(=O)Cn2c(=O)oc3ccccc32)C1` (stereo unspecified), the inhibition is -0.77% (inactive). For `CCOC(=O)Cn1c(=O)oc2cc(S(=O)(=O)NCC3CCCO3)ccc21` (stereo unspecified) the value was 15% (inactive). In the case of `COC(=O)c1ccc(CN(c2ccccc2OC)S(=O)(=O)c2cccs2)o1`, the inhibition was -0.725% (inactive). As to `CCOC(=O)c1cc2sccc2n1Cc1ccc(C#N)cc1`, the inhibition was 8.71% (inactive). For `FC(F)(F)c1cccc(Nc2ncnc3ccccc23)c1` the value was 13.9% (inactive); for `c1c2c(cc3sc(N4CCCCC4)nc13)OCCO2`, -3.86% (inactive). In the case of `O=C(NCc1cccnc1)c1cn(-c2ccccc2)nc1-c1cccs1`, the inhibition was 0.865% (inactive). Under `CC(=O)O[C@]1(C(C)=O)CC[C@H]2[C@@H]3C=C(C)C4=CC(=O)CC[C@]4(C)[C@H]3CC[C@@]21C` stands 9.71% (inactive); under `CCN(c1ccc2c(c1)OCO2)S(=O)(=O)c1cc(Br)cc2c1N(C(=O)C1CC1)CC2`, -0.915% (inactive); under `COC(=O)C1=C(C)NC2=C(C(=O)c3ccccc32)C1c1ccc(-c2ccc(C(=O)O)cc2)o1` (stereo unspecified), 7.73% (inactive). As to `Cc1ccc2nc(S(=O)(=O)O)[nH]c2c1`, the inhibition was -4.08% (inactive). Turning to `CCOC(=O)N1CCN(CC(=O)c2ccc3c(c2)CCN3)CC1`, the inhibition was 22.3% (inactive). Under `Cc1nc2nc(CSc3nc4ccccc4s3)cc(=O)n2[nH]1` stands 8.57% (inactive); under `Cc1noc(C)c1CSc1nnc2ccc3ccccc3n12`, 9.95% (inactive); under `COc1ccc(-c2[nH]nc3c2C(c2ccncc2)C(C#N)=C(N)O3)cc1` (stereo unspecified), 0.015% (inactive). For `CC1C=CCC2C(=O)N(c3cccc(C(=O)N4CCCCCC4)c3)C(=O)C12` (stereo unspecified) the value was 19% (inactive); for `Cc1ccc(C)c(N2CCN(S(=O)(=O)c3ccc4c(c3)oc(=O)n4C)CC2)c1`, 3.29% (inactive); for `COC(=O)c1oc2ccc(Br)cc2c1NC(C)=O`, 11.8% (inactive). Under `CC1(C)CC(=O)C=C(NCc2ccncc2)C1` stands -1.25% (inactive); under `N#C/C=C\Oc1ccc(Cl)cc1N`, -1.31% (inactive).

For `CCN1C(=O)/C(=C\N2CCN(c3cccc(Cl)c3)CC2)SC1=S`, the inhibition is 11.5% (inactive).

On to `O=C(c1ccc(O)cc1)c1ccc(C(=O)O)c(C(=O)O)c1`, for which the inhibition is -8.85% (inactive). As to `O=C(Cn1nc(Cc2cccnc2)c2ccccc2c1=O)NCC1COc2ccccc2O1` (stereo unspecified), the inhibition is 15.7% (inactive). Under `CCOc1ccc(CNC(=O)C2CC(=O)N(C3CCCC3)C2)cc1OC` (stereo unspecified) stands 18.4% (inactive); under `O=C(Nc1ccc2c(c1)OCCO2)C1CCCN(c2ncccn2)C1` (stereo unspecified), 4.42% (inactive); under `Cc1c(C(=O)N2CC(C)OC(C)C2)sc2nc(-c3ccccc3)cn12` (stereo unspecified), 11% (inactive). For `CCCN1CC=C2C(C#N)=C(N)C(C#N)(C#N)C(c3cc(OC)ccc3OC)C2C1` (stereo unspecified), the inhibition is -5.21% (inactive). For `CCNC(=O)N1CCNC(=O)C1CC(=O)Nc1ccc(C(=O)OCC)cc1` (stereo unspecified) the value was -0.745% (inactive). For `O=C(CC1NCCNC1=O)Nc1ccc(Oc2ccccc2)cc1` (stereo unspecified) the value was 32.3% (active); for `CCOC(=O)c1ccc(NC(=O)CSc2nnc(COc3ccccc3OC)n2C)cc1`, 7.25% (inactive). For `S=C1SCN(CCN2CCOCC2)CN1Cc1ccccc1` the value was 16% (inactive); for `CCN(CC)S(=O)(=O)c1ccc2nc(CSc3nnnn3-c3ccc(O)cc3)[nH]c2c1`, -3.47% (inactive). `Cc1cc(C)c(C#N)c(SCS(=O)c2ccc(C(C)(C)C)cc2)n1` (stereo unspecified): the inhibition is 4.51% (inactive).

These data come from PubChem BioAssay AID1235 (PCMD, 2008).
